Experimental data: ChEMBL document CHEMBL1165950, “Design and synthesis of new potent anticancer pyrazoles with high FLT3 kinase inhibitory selectivity” (Bioorg Med Chem, 2010)

Tests used:
Assay type in all cases: functional
HCC 2998 = assay: Cytotoxicity against human HCC2998 cells assessed as cell growth at 10 uM; settings: read-out: Activity
Procedure, shortened: (§1)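 Single-dose NCI-60 screen at 10 µM. Cells were grown in RPMI 1640 with 5% FBS and 2 mM L-glutamine, then treated for 48 h at 37 °C. Protein was measured by SRB staining with absorbance at 515 nm. Percentage growth was recorded, and inhibition percentage was calculated as 100 minus growth percentage.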

HOP-62 = assay: Cytotoxicity against human HOP62 cells assessed as cell growth at 10 uM; settings: read-out: Activity; procedure, shortened: as §1
LOX IMVI = assay: Cytotoxicity against human LOXIMVI cells assessed as cell growth at 10 uM; settings: read-out: Activity
Procedure, shortened: (§2)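 NCI-60 screen: cells grown in RPMI 1640 with 5% FBS and 2 mM L-glutamine, plated at 5000–40,000 cells/well according to doubling time, and preincubated 24 h at 37 °C, 5% CO2. The single 10 µM dose (DMSO stock) was added, then incubated 48 h. Cells were TCA-fixed and stained with 0.4% SRB, read at 515 nm, and growth % calculated against time-zero and control plates.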

SK-MEL-28 = assay: Cytotoxicity against human SK-MEL-28 cells assessed as cell growth at 10 uM; settings: read-out: Activity; procedure, shortened: as §2
MDA-MB-468 = assay: Cytotoxicity against human MDA-MB-468 cells assessed as cell growth at 10 uM; settings: read-out: Activity; procedure, shortened: as §2
SNB-19 = assay: Cytotoxicity against human SNB19 cells assessed as cell growth at 10 uM; settings: read-out: Activity; procedure, shortened: as §2
SR = assay: Cytotoxicity against human SR cells assessed as cell growth at 10 uM; settings: read-out: Activity; procedure, shortened: as §2
U-251 = assay: Cytotoxicity against human U251 cells assessed as cell growth at 10 uM; settings: read-out: Activity; procedure, shortened: as §2
OVCAR-3 = assay: Cytotoxicity against human OVCAR-3 cells assessed as cell growth at 10 uM; settings: read-out: Activity; procedure, shortened: as §2
NCI-H23 = assay: Cytotoxicity against human NCI-H23 cells assessed as cell growth at 10 uM; settings: read-out: Activity; procedure, shortened: as §2
NCI-H322M = assay: Cytotoxicity against human NCI-H322M cells assessed as cell growth at 10 uM; settings: read-out: Activity; procedure, shortened: as §2
COLO 205 = assay: Cytotoxicity against human COLO205 cells assessed as cell growth at 10 uM; settings: read-out: Activity; procedure, shortened: as §1
CAKI-1 = assay: Cytotoxicity against human Caki1 cells assessed as cell growth at 10 uM; settings: read-out: Activity; procedure, shortened: as §1
ACHN = assay: Cytotoxicity against human ACHN cells assessed as cell growth at 10 uM; settings: read-out: Activity; procedure, shortened: as §1
OVCAR-8 = assay: Cytotoxicity against human OVCAR8 cells assessed as cell growth at 10 uM; settings: read-out: Activity; procedure, shortened: as §2
SK-MEL-5 = assay: Cytotoxicity against human SK-MEL-5 cells assessed as cell growth at 10 uM; settings: read-out: Activity; procedure, shortened: as §2
HT-29 = assay: Cytotoxicity against human HT-29 cells assessed as cell growth at 10 uM; settings: read-out: Activity; procedure, shortened: as §1
OVCAR-5 = assay: Cytotoxicity against human OVCAR5 cells assessed as cell growth at 10 uM; settings: read-out: Activity; procedure, shortened: as §2
MOLT-4 = assay: Cytotoxicity against human MOLT4 cells assessed as cell growth at 10 uM; settings: read-out: Activity; procedure, shortened: as §2
MDA-MB-231 = assay: Cytotoxicity against human MDA-MB-231 cells assessed as cell growth at 10 uM; settings: read-out: Activity; procedure, shortened: as §2
SNB-75 = assay: Cytotoxicity against human SNB75 cells assessed as cell growth at 10 uM; settings: read-out: Activity; procedure, shortened: as §2
M14 = assay: Cytotoxicity against human M14 cells assessed as cell growth at 10 uM; settings: read-out: Activity; procedure, shortened: as §2
NCI-H460 = assay: Cytotoxicity against human NCI-H460 cells assessed as cell growth at 10 uM; settings: read-out: Activity; procedure, shortened: as §2
MCF7 = assay: Cytotoxicity against human MCF7 cells assessed as cell growth at 10 uM; settings: read-out: Activity; procedure, shortened: as §2
Malme-3M = assay: Cytotoxicity against human MALME-3M cells assessed as cell growth at 10 uM; settings: read-out: Activity; procedure, shortened: as §2
UO-31 = assay: Cytotoxicity against human UO31 cells assessed as cell growth at 10 uM; settings: read-out: Activity; procedure, shortened: as §2
HCT-116 = assay: Cytotoxicity against human HCT116 cells assessed as cell growth at 10 uM; settings: read-out: Activity; procedure, shortened: as §1
[1] = Cytotoxicity against human Hs 578T cells assessed as cell growth at 10 uM; settings: read-out: Activity; procedure, shortened: as §1
KM12 = assay: Cytotoxicity against human KM12 cells assessed as cell growth at 10 uM; settings: read-out: Activity; procedure, shortened: as §2
RXF 393 = assay: Cytotoxicity against human RXF393 cells assessed as cell growth at 10 uM; settings: read-out: Activity; procedure, shortened: as §2
HL-60(TB) = assay: Cytotoxicity against human HL-60(TB) cells assessed as cell growth at 10 uM; settings: read-out: Activity
Procedure, shortened: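 NCI 60-cell panel screen at a single concentration of 10 µM. Cells are grown in RPMI 1640 with 5% FBS and 2 mM L-glutamine and read by SRB protein staining at 515 nm. Percent growth is measured relative to time-zero and untreated controls; inhibition % is 100 minus growth %.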

MDA-MB-435 = assay: Cytotoxicity against human MDA-MB-435 cells assessed as cell growth at 10 uM; settings: read-out: Activity; procedure, shortened: as §2
DU-145 = assay: Cytotoxicity against human DU145 cells assessed as cell growth at 10 uM; settings: read-out: Activity; procedure, shortened: as §1
SN12C = assay: Cytotoxicity against human SN12C cells assessed as cell growth at 10 uM; settings: read-out: Activity; procedure, shortened: as §2
786-0 = assay: Cytotoxicity against human 786-0 cells assessed as cell growth at 10 uM; settings: read-out: Activity; procedure, shortened: as §1
[2] = Cytotoxicity against human […] cells assessed as cell growth at 10 uM; settings: read-out: Activity; procedure, shortened: as §2
IGROV-1 = assay: Cytotoxicity against human IGROV1 cells assessed as cell growth at 10 uM; settings: read-out: Activity; procedure, shortened: as §1
OVCAR-4 = assay: Cytotoxicity against human OVCAR4 cells assessed as cell growth at 10 uM; settings: read-out: Activity; procedure, shortened: as §2
TK-10 = assay: Cytotoxicity against human TK10 cells assessed as cell growth at 10 uM; settings: read-out: Activity; procedure, shortened: as §2
SK-MEL-2 = assay: Cytotoxicity against human SK-MEL-2 cells assessed as cell growth at 10 uM; settings: read-out: Activity; procedure, shortened: as §2
UACC-62 = assay: Cytotoxicity against human UACC62 cells assessed as cell growth at 10 uM; settings: read-out: Activity; procedure, shortened: as §2
A549 = assay: Cytotoxicity against human A549 cells assessed as cell growth at 10 uM; settings: read-out: Activity; procedure, shortened: as §1
SF-268 = assay: Cytotoxicity against human SF268 cells assessed as cell growth at 10 uM; settings: read-out: Activity; procedure, shortened: as §2
SW-620 = assay: Cytotoxicity against human SW620 cells assessed as cell growth at 10 uM; settings: read-out: Activity; procedure, shortened: as §2
EKVX = assay: Cytotoxicity against human EKVX cells assessed as cell growth at 10 uM; settings: read-out: Activity; procedure, shortened: as §1
SF-295 = assay: Cytotoxicity against human SF295 cells assessed as cell growth at 10 uM; settings: read-out: Activity; procedure, shortened: as §2
K562 = assay: Cytotoxicity against human K562 cells assessed as cell growth at 10 uM; settings: read-out: Activity; procedure, shortened: as §1
UACC-257 = assay: Cytotoxicity against human UACC257 cells assessed as cell growth at 10 uM; settings: read-out: Activity; procedure, shortened: as §2
PC-3 = assay: Cytotoxicity against human PC3 cells assessed as cell growth at 10 uM; settings: read-out: Activity; procedure, shortened: as §2
NCI/ADR-RES = assay: Cytotoxicity against human NCI/ADR-RES cells assessed as cell growth at 10 uM; settings: read-out: Activity; procedure, shortened: as §2
HOP-92 = assay: Cytotoxicity against human HOP92 cells assessed as cell growth at 10 uM; settings: read-out: Activity; procedure, shortened: as §1
[3] = Growth inhibition of human NCI60 cells at 10 uM after 48 hrs by sulforhodamine B assay relative to control; settings: NCI60, 48 h, read-out: GI
Procedure, shortened: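 Single-dose NCI screen at 10 µM across the 60-line panel, 48 h exposure at 37 °C after a 24 h preincubation. Adherent cells were fixed with cold TCA and stained with 0.4% SRB, and absorbance was read at 515 nm. Inhibition % was taken as 100 minus growth %, and the mean across all lines was reported.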

SK-OV-3 = assay: Cytotoxicity against human SKOV3 cells assessed as cell growth at 10 uM; settings: read-out: Activity; procedure, shortened: as §2
NCI-H226 = assay: Cytotoxicity against human NCI-H226 cells assessed as cell growth at 10 uM; settings: read-out: Activity; procedure, shortened: as §2
SF-539 = assay: Cytotoxicity against human SF539 cells assessed as cell growth at 10 uM; settings: read-out: Activity; procedure, shortened: as §2
BT-549 = assay: Cytotoxicity against human BT549 cells assessed as cell growth at 10 uM; settings: read-out: Activity; procedure, shortened: as §1
CCRF-CEM = assay: Cytotoxicity against human CCRF-CEM cells assessed as cell growth at 10 uM; settings: read-out: Activity; procedure, shortened: as §1
HCT-15 = assay: Cytotoxicity against human HCT15 cells assessed as cell growth at 10 uM; settings: read-out: Activity; procedure, shortened: as §1
A498 = assay: Cytotoxicity against human A498 cells assessed as cell growth at 10 uM; settings: read-out: Activity; procedure, shortened: as §1
NCI-H522 = assay: Cytotoxicity against human NCI-H522 cells assessed as cell growth at 10 uM; settings: read-out: Activity; procedure, shortened: as §2
T47D = assay: Cytotoxicity against human T47D cells assessed as cell growth at 10 uM; settings: read-out: Activity; procedure, shortened: as §2

`COc1cc(C)cc(-c2c(-c3ccnc(-c4cccc(NC(C)=O)c4)c3)cnn2CC#N)c1` showed a growth at 10 µM (HCC 2998) of 101%, a growth at 10 µM (HOP-62) of 98.9% and a growth at 10 µM (LOX IMVI) of 97.5%. The growth at 10 µM (SK-MEL-28) was 104%, the growth at 10 µM (MDA-MB-468) was 82.8% and the growth at 10 µM (SNB-19) was 89.6%. For the same molecule, the growth at 10 µM (SR) was 80.9%, the growth at 10 µM (U-251) was 94.3% and the growth at 10 µM (OVCAR-3) was 109%. It also gave a growth at 10 µM (NCI-H23) of 95.3%, a growth at 10 µM (NCI-H322M) of 96.9% and a growth at 10 µM (COLO 205) of 93.5%. It also gave a growth at 10 µM (CAKI-1) of 77.3%, a growth at 10 µM (ACHN) of 86% and a growth at 10 µM (OVCAR-8) of 88%. It also gave a growth at 10 µM (SK-MEL-5) of 86.9%, a growth at 10 µM (HT-29) of 99.4% and a growth at 10 µM (OVCAR-5) of 91.6%. It also gave a growth at 10 µM (MOLT-4) of 82.8%, a growth at 10 µM (MDA-MB-231) of 86.5% and a growth at 10 µM (SNB-75) of 72.4%. For the same molecule, the growth at 10 µM (M14) was 96.3%, the growth at 10 µM (NCI-H460) was 107% and the growth at 10 µM (MCF7) was 85%. The growth at 10 µM (Malme-3M) was 108%, the growth at 10 µM (UO-31) was 63.6% and the growth at 10 µM (HCT-116) was 96.4%. The growth at 10 µM [1] was 99%, the growth at 10 µM (KM12) was 109% and the growth at 10 µM (RXF 393) was 81.5%. It also gave a growth at 10 µM (HL-60(TB)) of 74.7%, a growth at 10 µM (MDA-MB-435) of 99.6% and a growth at 10 µM (DU-145) of 105%. The growth at 10 µM (SN12C) was 83%, the growth at 10 µM (786-0) was 84% and the growth at 10 µM [2] was 79.9%. It also gave a growth at 10 µM (IGROV-1) of 98.4%, a growth at 10 µM (OVCAR-4) of 99.7% and a growth at 10 µM (TK-10) of 67.1%. The growth at 10 µM (SK-MEL-2) was 92.1%, the growth at 10 µM (UACC-62) was 81.6% and the growth at 10 µM (A549) was 86.7%. For the same molecule, the growth at 10 µM (SF-268) was 97.3%, the growth at 10 µM (SW-620) was 104% and the growth at 10 µM (EKVX) was 100%. It also gave a growth at 10 µM (SF-295) of 102%, a growth at 10 µM (K562) of 86.4% and a growth at 10 µM (UACC-257) of 89.8%. For the same molecule, the growth at 10 µM (PC-3) was 85.8%, the growth at 10 µM (NCI/ADR-RES) was 87.3% and the growth at 10 µM (HOP-92) was 79.6%. The inhibition of growth at 10 µM [3] was 9.4%, the growth at 10 µM (SK-OV-3) was 93.3% and the growth at 10 µM (NCI-H226) was 93.1%. The growth at 10 µM (SF-539) was 84.5%, the growth at 10 µM (BT-549) was 79.1% and the growth at 10 µM (CCRF-CEM) was 88.9%. The growth at 10 µM (HCT-15) was 94.5%, the growth at 10 µM (A498) was 74.2% and the growth at 10 µM (NCI-H522) was 82.5%. For the same molecule, the growth at 10 µM (T47D) was 79.3%.
